A selection: hits, their analogues and other compounds. The true share with any hit is near 2.5%.
PG9 binder: binds the HIV-1 gp120 antibody PG9 | TR-FRET gp120-PG9 antibody binding | 360,000 compounds, 0.43% hits | inhibition, % at 6.7 µM | AID 624416; in the data active = inhibition above about 8.5%
NTR1 ag: NTR1 (human) agonism; NTR1-U2OS beta-arrestin-GFP spot imaging, agonist mode; 330,000 compounds, 0.17% hits; AID 493036; activation, % at 20 µM;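 active = activation at or above 40% of the spot to cytoplasm intensity ratio, with at least 20 cells analyzed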;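 also: 0% = DMSO without peptide and 100% = 100 nM NTR1 peptide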
MC4R antag cAMP: blocks human MC4R cAMP signaling; inhibition, % at 6.5 µM; MC4R-expressing cells, MTII-stimulated cAMP, LANCE TR-FRET; AID 540295; 360,000 compounds, 0.48% hits;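 active = inhibition above its plate's cutoff, the mean of tested wells on that plate plus 3 SD, cut at about 29% in these data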;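 also: 0% = Melanotan II alone and 100% = Melanotan II plus saturating MCL0020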
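System: U2OS-MC4R stable cell line; Technique: Eu-cAMP/anti-cAMP TR-FRET, emission 671 nm; Repeats: single well per compound; Also added: Melanotan II; Dosing: one concentration, 6.5 µM nominal; Schedule: 30-min compound, 1-h challenge, 1-h detection, room temperature.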
Rev-erbA mod: modulates human Rev-erb alpha binding to DNA; P20393; Rev-erbα–FITC-DNA binding, fluorescence polarization, 90 min; activity, % at 10 µM; 370,000 compounds, 0.79% hits; AID 1259318;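 active = activity above about 14%, limit read from the data; passing the limit was not always enough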;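 also: 0% = DMSO wells with 35 nM protein and 100% = DMSO wells with 750 nM protein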
Target sequence (P20393 whole entry, looked up): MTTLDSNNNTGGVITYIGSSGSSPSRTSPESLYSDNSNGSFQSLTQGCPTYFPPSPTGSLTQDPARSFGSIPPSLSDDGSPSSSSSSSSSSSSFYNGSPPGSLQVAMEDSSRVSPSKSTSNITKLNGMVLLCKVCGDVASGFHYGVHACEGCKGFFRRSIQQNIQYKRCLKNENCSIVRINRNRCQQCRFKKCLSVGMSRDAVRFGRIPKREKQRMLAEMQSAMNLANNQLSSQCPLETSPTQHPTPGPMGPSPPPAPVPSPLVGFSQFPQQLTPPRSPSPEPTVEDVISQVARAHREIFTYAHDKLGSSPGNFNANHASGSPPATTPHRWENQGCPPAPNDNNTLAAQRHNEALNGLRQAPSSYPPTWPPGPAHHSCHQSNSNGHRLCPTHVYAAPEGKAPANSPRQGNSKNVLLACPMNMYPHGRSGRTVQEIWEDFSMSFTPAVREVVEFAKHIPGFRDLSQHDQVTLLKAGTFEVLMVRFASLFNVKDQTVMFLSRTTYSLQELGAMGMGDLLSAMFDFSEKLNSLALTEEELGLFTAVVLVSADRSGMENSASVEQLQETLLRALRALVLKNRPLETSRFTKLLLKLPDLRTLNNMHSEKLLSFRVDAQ
MC4R ag barr: activates human MC4R beta-arrestin recruitment; AID 540308; P32245; 360,000 compounds, 0.98% hits; U2OS MC4R beta-arrestin complementation, luminescence; percent of melanotan II response, DMSO zero; activation, % at 8.9 µM;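 active = activation above a per-plate cutoff, the mean activation of sample wells on that plate plus 3 SD, cut at about 8% in these data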
MC4R barr conf: human MC4R beta-arrestin agonism confirmation | AID 602192 | shares compounds with MC4R ag barr | 2,400 compounds, 31% hits | activation, % at 8.9 µM | U2OS MC4R beta-arrestin recruitment, luminescence; scaled DMSO 0%, Melanotan II 100%;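 active = mean activation across replicates above the hit cutoff set in the earlier primary screen, cut at about 8% in these data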
MOR DOR agonist: OPRM1-OPRD1 heterodimer agonism counter-screen; shares compounds with MC4R ag barr; U2OS PathHunter beta-arrestin, beta-gal luminescence; percent of deltorphin B response, DMSO zero; activation, % at 9.2 µM; 2,400 compounds, 5.8% hits; AID 602194;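 active = mean activation across replicates exceeds the hit threshold derived in the earlier primary screen, cut at about 18% in these data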;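 also: 100% = deltorphin B at 0.9 µM final and 0% = DMSO alone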
The depositor's hits bear a star; · = no result shown.

SMILES | PG9 binder | NTR1 ag | MC4R antag cAMP | Rev-erbA mod | MC4R ag barr | MC4R barr conf | MOR DOR agonist
O=c1c2ccccc2nc(/C=C/c2ccc(O)cc2)n1CCc1ccccc1 | -2 | 38 | 16 | 2 | 15* | 1 | 7
Cc1ccc(NC(=O)c2ccc(NCc3ccco3)c([N+](=O)[O-])c2)cc1Cl | 0 | 18 | 3 | 1 | 11* | 25* | 26*
NC(Cc1ccc(C(F)(F)F)cc1)c1csc(Nc2ccc(C(=O)NCCCO)cn2)n1 (stereo not drawn) | 0 | · | 9 | -1 | 3 | · | ·
Cc1cccc(OCC(=O)NCc2ccccc2)c1 | 0 | 1 | 5 | 4 | 0 | · | ·
Cc1cc(NC(=O)COC(=O)c2n[nH]c3ccccc23)no1 | -1 | -1 | 1 | 7 | 1 | · | ·
COc1cc(NC(=O)c2ccccc2)c(C)cc1NC(=O)CSc1nnc(-c2ccccc2F)n1-c1ccc(C)cc1 | · | · | · | -4 | · | · | ·
COc1ccc(C)cc1NCc1cc(=O)oc2cc(-c3ccccc3)c(O)cc12 | -2 | 3 | 7 | 9 | 13* | 2 | 4
O=S(=O)(Nc1cc2nc3ccccc3nc2n1Cc1ccccc1)c1ccc(Cl)cc1 | -3 | · | -9 | 0 | 15* | 10* | 10
CC(=O)N(C)C[C@@H]1OCc2ccccc2-c2c(n(C)c3ccccc23)C(=O)N([C@@H](C)CO)C[C@@H]1C | 1 | · | · | -1 | · | · | ·
CCOC(=O)C1=C(C(=O)OCC)C2N(Cc3ccc(C#N)cc3)c3ccccc3[C@@]23C[C@@H](C(=O)OC)N(S(=O)(=O)c2cccs2)C3=N1 (stereo partly drawn) | 0 | · | · | -7 | · | · | ·
CC(C)(C)c1nnc(NC(=O)c2ccc3c(c2)OCO3)s1 | 1 | 1 | 0 | 1 | 0 | · | ·
COc1cc2nc(NC(=O)c3ccccc3)[nH]c(=O)c2cc1OC | 2 | -1 | -9 | -3 | 2 | · | ·
O=C(OCC(=O)N1CCN(C(=O)c2ccco2)CC1)c1cc(-c2ccco2)nc2ccccc12 | · | 2 | -18 | -27 | 1 | · | ·
O=[N+]([O-])c1ccc(N=Nc2c(O)[nH]c3ccc(F)cc23)cc1 | -3 | 11 | 10 | -15 | 18* | 10* | 1
COc1ccc(CCNC(=O)CSc2cn(Cc3ccccc3)c3ccccc23)cc1OC | -1 | 10 | -12 | 2 | 13* | 6 | 4
O=C1c2ccccc2C(=O)C1c1ccc(Br)cc1 | 0 | 0 | 7 | -3 | 0 | · | ·
CCn1c(/C=C/c2ccccc2)nc2ccccc21 | -2 | 3 | 9 | -4 | -1 | · | ·
Cc1ccc(NC(=O)c2ccc(NCC3CCCO3)c([N+](=O)[O-])c2)cc1Cl (stereo not drawn) | 0 | 20 | -2 | -7 | 34* | 13* | 21*
Cc1cc(C)nc(SCC(=O)Nc2ncc(Cc3cccc(Cl)c3)s2)n1 | -2 | 17 | 2 | 2 | 16* | 8 | 3
Cc1c(-c2ccccc2)nc(N)c(C#N)c1-c1ccco1 | -3 | -1 | -2 | -1 | 12* | 2 | 4
CC(C)c1ccc(NC(=O)O[C@H]2CC[C@@]34CCCN3C(=O)CCC[C@H]4[C@H]2C)cc1 | · | · | · | -1 | · | · | ·
C[C@@H]1CNCCN1c1ccc(N2CCS(=O)(=O)CC2)c(C#N)c1 | -4 | · | · | 2 | · | · | ·
COC(=O)c1ccc(C(=O)Nc2nc3cc(N)c(C)cc3s2)cc1 | -1 | -1 | -1 | 0 | 11* | 0 | 2
N/C(Cc1ccc(Cl)cc1)=N\OC(=O)c1cccc2ccccc12 | -3 | 9 | 3 | 13 | 11* | 11* | 13
Cc1cccc(Nc2ncnc3onc(-c4cccc(Cl)c4)c23)c1 | 2 | -1 | 6 | -3 | 11* | 0 | 6
COc1ccc(C2C(C(=O)N3CCC(C)CC3)CC(=O)N2c2ccc(OC)cc2)cc1 (stereo not drawn) | · | · | · | 0 | · | · | ·
O=C1N2Cc3ccccc3C2CS(=O)(=O)N1C1CCCC1 (stereo not drawn) | · | · | · | -5 | · | · | ·
COc1ccc(/C=C/C(=O)Nc2ccc(OC)cc2[N+](=O)[O-])cc1 | -1 | 3 | -4 | 1 | 32* | 7 | 10

Screens: PubChem BioAssay, several laboratories
